Test results taken from ChEMBL document CHEMBL4052830, “Dual Nicotinic Acetylcholine Receptor α4β2 Antagonists/α7 Agonists: Synthesis, Docking Studies, and Pharmacological Evaluation of Tetrahydroisoquinolines and Tetrahydroisoquinolinium Salts” (J Med Chem, 2018).
Active and inactive are the calls of the source. The rule behind the calls is not given here.

Assays:
[1] = molecular target: T1, Neuronal acetylcholine receptor; alpha3/beta4 (Rattus norvegicus, UniProt P04757+P12392); test: Displacement of [3H]epibatidine from rat alpha3beta4 nAChR expressed in HEK293 cell membranes after 4 hrs by scintillation counting method
T1 sequence (P04757 whole entry): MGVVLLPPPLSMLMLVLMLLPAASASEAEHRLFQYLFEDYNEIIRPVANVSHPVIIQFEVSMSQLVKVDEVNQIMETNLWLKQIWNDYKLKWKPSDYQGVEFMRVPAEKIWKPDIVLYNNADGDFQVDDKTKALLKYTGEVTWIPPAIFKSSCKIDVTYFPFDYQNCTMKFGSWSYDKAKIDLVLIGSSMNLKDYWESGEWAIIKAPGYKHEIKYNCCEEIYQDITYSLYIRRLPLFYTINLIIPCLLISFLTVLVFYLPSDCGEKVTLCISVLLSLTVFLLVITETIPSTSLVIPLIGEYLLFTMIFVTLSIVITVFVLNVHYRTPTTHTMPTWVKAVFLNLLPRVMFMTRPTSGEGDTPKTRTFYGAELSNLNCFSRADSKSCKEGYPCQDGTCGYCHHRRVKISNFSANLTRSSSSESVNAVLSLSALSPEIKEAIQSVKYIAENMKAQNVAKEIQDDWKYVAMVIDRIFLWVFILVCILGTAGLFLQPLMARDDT
T1 sequence (P12392 whole entry): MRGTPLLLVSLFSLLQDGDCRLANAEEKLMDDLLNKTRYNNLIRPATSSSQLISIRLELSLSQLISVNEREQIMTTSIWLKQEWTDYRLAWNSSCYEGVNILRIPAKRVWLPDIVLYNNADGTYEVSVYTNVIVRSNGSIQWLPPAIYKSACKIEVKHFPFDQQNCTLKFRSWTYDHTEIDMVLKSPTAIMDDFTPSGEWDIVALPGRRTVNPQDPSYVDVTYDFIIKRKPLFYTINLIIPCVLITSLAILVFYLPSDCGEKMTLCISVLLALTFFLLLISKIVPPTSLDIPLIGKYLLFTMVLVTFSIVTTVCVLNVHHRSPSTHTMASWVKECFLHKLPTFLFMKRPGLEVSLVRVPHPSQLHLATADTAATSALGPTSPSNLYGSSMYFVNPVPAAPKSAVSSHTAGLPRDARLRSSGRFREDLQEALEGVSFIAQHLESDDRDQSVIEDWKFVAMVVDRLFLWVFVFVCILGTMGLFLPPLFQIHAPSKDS
Procedure, shortened: (§1)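 Membranes from HEK293 lines stably expressing α3β4, α4β4 or α4β2 nAChR, [3H]epibatidine competition binding. Ki came from concentration-inhibition curves. Means of 3–5 experiments in duplicate.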

Mus musculus [2] = test: Anti-depressant like activity in sc dosed mouse assessed as increase in swimming activity administered 15 mins prior to testing by forced swim test; format: functional, organism-based
Procedure, shortened: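 Mouse forced swim test, n = 9–10 per group, doses 1, 3 and 10 mg/kg. Each mouse was placed in a 16 cm diameter beaker with 20 cm of water at 23.5–24.5 °C for 6 min. Camera-tracked total swim distance was scored after the first minute. Analysed by one-way ANCOVA with planned pairwise comparisons.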

[3] = molecular target: T1, Neuronal acetylcholine receptor; alpha3/beta4; test: Antagonist activity at rat alpha3beta4 nAChR expressed in HEK293 cells assessed as inhibition of (S)-nicotine-induced […] response measured up to 90 secs by FMP assay; format: cell-based
Procedure, shortened: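 Rat α3β4 nAChR in stably expressing HEK293 cells, FLIPR Membrane Potential Blue assay. Antagonist mode against (S)-nicotine at EC70–EC90. IC50 derived from concentration-inhibition curves. Means of 3–5 experiments in duplicate.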

[4] = molecular target: Neuronal acetylcholine receptor; alpha4/beta2 (Rattus norvegicus, UniProt P09483+P12390); test: Displacement of [3H]epibatidine from rat alpha4beta2 nAChR expressed in HEK293 cell membranes after 4 hrs by scintillation counting method; procedure, shortened: as §1
Sequence of Neuronal acetylcholine receptor; alpha4/beta2 (Rattus norvegicus, UniProt P09483+P12390) (P09483 whole entry): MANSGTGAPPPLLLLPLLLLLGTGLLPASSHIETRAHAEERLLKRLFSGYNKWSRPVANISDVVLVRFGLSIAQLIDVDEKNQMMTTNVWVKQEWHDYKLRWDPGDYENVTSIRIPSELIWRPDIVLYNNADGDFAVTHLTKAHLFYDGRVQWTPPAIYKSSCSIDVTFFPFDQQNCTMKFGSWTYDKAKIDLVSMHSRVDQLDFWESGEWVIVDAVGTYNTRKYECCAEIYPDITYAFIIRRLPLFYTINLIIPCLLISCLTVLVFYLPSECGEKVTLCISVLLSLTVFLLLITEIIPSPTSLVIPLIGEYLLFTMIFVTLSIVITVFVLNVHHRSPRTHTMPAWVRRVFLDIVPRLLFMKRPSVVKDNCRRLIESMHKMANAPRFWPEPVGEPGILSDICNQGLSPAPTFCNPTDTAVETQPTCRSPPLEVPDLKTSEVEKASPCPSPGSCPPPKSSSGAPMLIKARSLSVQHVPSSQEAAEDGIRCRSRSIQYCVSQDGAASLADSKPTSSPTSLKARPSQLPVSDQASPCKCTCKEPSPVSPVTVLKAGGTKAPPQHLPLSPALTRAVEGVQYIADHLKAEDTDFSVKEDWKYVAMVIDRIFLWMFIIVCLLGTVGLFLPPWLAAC
Sequence of Neuronal acetylcholine receptor; alpha4/beta2 (Rattus norvegicus, UniProt P09483+P12390) (P12390 whole entry): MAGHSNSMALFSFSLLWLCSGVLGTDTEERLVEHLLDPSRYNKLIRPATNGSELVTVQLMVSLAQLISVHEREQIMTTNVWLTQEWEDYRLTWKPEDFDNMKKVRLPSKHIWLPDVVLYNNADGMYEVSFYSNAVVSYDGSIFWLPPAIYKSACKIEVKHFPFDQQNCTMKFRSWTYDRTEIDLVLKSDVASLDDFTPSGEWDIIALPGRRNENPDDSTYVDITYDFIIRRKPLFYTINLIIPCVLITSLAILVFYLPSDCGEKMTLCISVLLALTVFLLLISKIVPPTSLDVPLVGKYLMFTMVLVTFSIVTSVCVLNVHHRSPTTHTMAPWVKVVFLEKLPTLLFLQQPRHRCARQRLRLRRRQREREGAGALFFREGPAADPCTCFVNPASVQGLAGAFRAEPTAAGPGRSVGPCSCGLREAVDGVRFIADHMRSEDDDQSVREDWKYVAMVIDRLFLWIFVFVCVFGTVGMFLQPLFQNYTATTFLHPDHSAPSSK

[5] = molecular target: T2, Neuronal acetylcholine receptor subunit alpha-7 (Homo sapiens, UniProt P36544); test: Agonist activity at human alpha7 nAChR expressed in HEK293 cells co-expressing Ric-3/NACHO assessed as induction of calcium mobilization at 10 uM measured up to 90 secs in presence of PNU-120596 by FLIPR assay; format: cell-based
T2 sequence (P36544 whole entry): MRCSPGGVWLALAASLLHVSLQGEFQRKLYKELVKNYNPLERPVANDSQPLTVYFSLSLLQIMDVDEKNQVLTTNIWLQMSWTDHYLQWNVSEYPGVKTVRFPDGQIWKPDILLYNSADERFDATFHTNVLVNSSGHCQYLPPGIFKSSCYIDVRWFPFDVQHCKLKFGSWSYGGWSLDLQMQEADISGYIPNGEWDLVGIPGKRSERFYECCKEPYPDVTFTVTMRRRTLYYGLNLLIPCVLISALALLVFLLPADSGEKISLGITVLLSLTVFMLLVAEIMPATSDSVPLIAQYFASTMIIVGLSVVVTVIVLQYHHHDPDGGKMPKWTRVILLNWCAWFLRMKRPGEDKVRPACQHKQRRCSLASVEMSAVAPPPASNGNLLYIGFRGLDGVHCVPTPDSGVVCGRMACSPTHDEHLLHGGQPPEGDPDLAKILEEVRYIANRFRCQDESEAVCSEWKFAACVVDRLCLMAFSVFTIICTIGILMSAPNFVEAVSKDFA

[6] = molecular target: Neuronal acetylcholine receptor; alpha4/beta4 (Rattus norvegicus, UniProt P09483+P12392); test: Displacement of [3H]epibatidine from rat alpha4beta4 nAChR expressed in HEK293 cell membranes after 4 hrs by scintillation counting method; procedure, shortened: as §1
Sequence of Neuronal acetylcholine receptor; alpha4/beta4 (P09483 whole entry): as the sequence (P09483 whole entry) above
Sequence of Neuronal acetylcholine receptor; alpha4/beta4 (P12392 whole entry): as the sequence (P12392 whole entry) above

[7] = molecular target: Nicotinic acetylcholine receptor alpha-4/beta-2 (Mus musculus, UniProt Q8R493+Q9ERK7); test: Antagonist activity at mouse alpha4beta2 nAChR expressed in HEK293 cells assessed as inhibition of (S)-nicotine-induced […] response measured up to 90 secs by FMP assay; format: cell-based
Sequence of Nicotinic acetylcholine receptor alpha-4/beta-2 (Q9ERK7 whole entry): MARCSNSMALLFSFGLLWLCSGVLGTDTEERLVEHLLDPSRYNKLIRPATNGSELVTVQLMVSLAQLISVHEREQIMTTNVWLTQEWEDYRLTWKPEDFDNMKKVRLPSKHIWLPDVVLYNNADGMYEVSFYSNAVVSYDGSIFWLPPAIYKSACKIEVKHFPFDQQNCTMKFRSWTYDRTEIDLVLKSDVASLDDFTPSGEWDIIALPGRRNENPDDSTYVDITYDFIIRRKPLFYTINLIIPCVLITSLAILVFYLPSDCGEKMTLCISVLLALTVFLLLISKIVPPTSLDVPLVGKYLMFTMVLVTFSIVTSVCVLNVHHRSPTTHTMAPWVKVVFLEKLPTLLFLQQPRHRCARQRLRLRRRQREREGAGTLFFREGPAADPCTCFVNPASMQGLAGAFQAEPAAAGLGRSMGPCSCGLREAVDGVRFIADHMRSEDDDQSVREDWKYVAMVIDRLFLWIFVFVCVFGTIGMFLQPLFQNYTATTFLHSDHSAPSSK
Sequence of Nicotinic acetylcholine receptor alpha-4/beta-2 (Q8R493 whole entry): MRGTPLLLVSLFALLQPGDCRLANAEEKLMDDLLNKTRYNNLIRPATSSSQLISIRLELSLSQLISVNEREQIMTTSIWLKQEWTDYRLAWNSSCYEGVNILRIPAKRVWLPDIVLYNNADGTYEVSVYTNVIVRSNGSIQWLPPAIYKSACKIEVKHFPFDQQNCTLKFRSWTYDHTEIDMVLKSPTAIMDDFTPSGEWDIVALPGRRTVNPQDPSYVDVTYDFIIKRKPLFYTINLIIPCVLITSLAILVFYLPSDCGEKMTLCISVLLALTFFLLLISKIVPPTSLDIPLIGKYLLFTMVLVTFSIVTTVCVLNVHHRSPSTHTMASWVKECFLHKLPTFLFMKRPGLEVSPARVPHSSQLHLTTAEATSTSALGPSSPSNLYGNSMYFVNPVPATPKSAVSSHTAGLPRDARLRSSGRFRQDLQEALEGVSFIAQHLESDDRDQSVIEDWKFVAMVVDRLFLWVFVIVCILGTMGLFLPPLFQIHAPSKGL
Procedure, shortened: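 Mouse α4β2 nAChR in stably expressing HEK293T cells, FLIPR Membrane Potential Blue assay. IC50 came from concentration-inhibition curves. Means of 3–5 experiments in duplicate.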

[8] = molecular target: T2, Neuronal acetylcholine receptor subunit alpha-7; test: Agonist activity at human alpha7 nAChR expressed in HEK293 cells co-expressing Ric-3/NACHO assessed as induction of calcium mobilization at 30 uM measured up to 90 secs in presence of PNU-120596 by FLIPR assay; format: cell-based
[9] = molecular target: T2, Neuronal acetylcholine receptor subunit alpha-7; test: Agonist activity at human alpha7 nAChR expressed in HEK293 cells co-expressing Ric-3/NACHO assessed as induction of calcium mobilization at 1 to 3 uM measured up to 90 secs in presence of PNU-120596 by FLIPR assay; format: cell-based
[10] = molecular target: T2, Neuronal acetylcholine receptor subunit alpha-7; test: Agonist activity at human alpha7 nAChR expressed in HEK293 cells co-expressing Ric-3/NACHO assessed as induction of calcium mobilization at >= 10 uM measured up to 90 secs in presence of PNU-120596 by FLIPR assay; format: cell-based
[11] = molecular target: T2, Neuronal acetylcholine receptor subunit alpha-7; test: Agonist activity at human alpha7 nAChR expressed in HEK293 cells co-expressing Ric-3/NACHO assessed as induction of calcium mobilization at 0.3 to 3 uM measured up to 90 secs in presence of PNU-120596 by FLIPR assay; format: cell-based
[12] = Selectivity ratio of IC50 for rat alpha3beta4 nAChR to IC50 for mouse alpha4beta2 nAChR
[13] = molecular target: T2, Neuronal acetylcholine receptor subunit alpha-7; test: Agonist activity at human alpha7 nAChR expressed in HEK293 cells co-expressing Ric-3/NACHO assessed as induction of calcium mobilization measured up to 90 secs in presence of PNU-120596 by FLIPR assay; format: cell-based
Procedure, shortened: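 Human α7 nAChR stably co-expressed with Ric-3 and NACHO in HEK293 cells, Ca2+/Fluo-4 fluorescence assay. Assay buffer held 3 μM PNU-120596 (α7 PAM) to slow desensitization. Agonist concentration-response curves gave EC50 and Rmax. Means of 3–5 experiments run in duplicate.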

[14] = molecular target: Neuronal acetylcholine receptor; alpha3/beta4 (Rattus norvegicus) (UniProt P04757+P12392); test: Potency index, ratio of DHbetaE Ki to test compound Ki for rat alpha3beta4 nAChR; format: protein-complex assay
[15] = molecular target: Neuronal acetylcholine receptor; alpha4/beta4 (Rattus norvegicus) (UniProt P09483+P12392); test: Potency index, ratio of DHbetaE Ki to test compound Ki for rat alpha4beta4 nAChR; format: protein-complex assay
Mus musculus [16] = test: Anti-depressant like activity in mouse assessed as increase in swimming activity at 10 mg/kg, sc administered 15 mins prior to testing by forced swim test; format: functional, organism-based
Procedure, shortened: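 Mice (n = 9–10) placed singly in a 16 cm beaker filled with water to 20 cm at 23.5–24.5 °C. Total swim distance over the 6 min test was recorded by overhead camera. Analysed by one-way ANCOVA, then planned pairwise comparisons of predicted means.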

[17] = molecular target: Neuronal acetylcholine receptor; alpha4/beta2 (Rattus norvegicus) (UniProt P09483+P12390); test: Potency index, ratio of DHbetaE Ki to test compound Ki for rat alpha4beta2 nAChR; format: protein-complex assay
[18] = molecular target: T2, Neuronal acetylcholine receptor subunit alpha-7; test: Antagonist activity at human alpha7 nAChR expressed in HEK293 cells co-expressing Ric-3/NACHO assessed as inhibition of ACh-induced calcium mobilization measured up to 90 secs in presence of PNU-120596 by FLIPR assay; format: cell-based
Procedure, shortened: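 Human α7 nAChR stably co-expressed with Ric-3/NACHO in HEK293 cells. Antagonist mode in the Ca2+/Fluo-4 assay: test ligand inhibits acetylcholine at EC70–EC90, with 3 μM PNU-120596 in the buffer. IC50 came from concentration-inhibition curves. Means of 3–5 experiments run in duplicate.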

Rattus norvegicus [19] = species on record: Rattus norvegicus; test: Selectivity ratio of Ki for rat alpha3beta4 nAChR to Ki for rat alpha4beta2 nAChR
Rattus norvegicus [20] = species on record: Rattus norvegicus; test: Selectivity ratio of Ki for rat alpha4beta4 nAChR to Ki for rat alpha4beta2 nAChR
[21] = molecular target: Neuronal acetylcholine receptor; alpha4/beta2 (Homo sapiens, UniProt P17787+P43681); test: Displacement of [3H]cytisine from human alpha4beta2 nAChR expressed in human SH-EP1 cell membranes after 75 mins by liquid scintillation spectrometry
Sequence of Neuronal acetylcholine receptor; alpha4/beta2 (Homo sapiens, UniProt P17787+P43681) (P17787 whole entry): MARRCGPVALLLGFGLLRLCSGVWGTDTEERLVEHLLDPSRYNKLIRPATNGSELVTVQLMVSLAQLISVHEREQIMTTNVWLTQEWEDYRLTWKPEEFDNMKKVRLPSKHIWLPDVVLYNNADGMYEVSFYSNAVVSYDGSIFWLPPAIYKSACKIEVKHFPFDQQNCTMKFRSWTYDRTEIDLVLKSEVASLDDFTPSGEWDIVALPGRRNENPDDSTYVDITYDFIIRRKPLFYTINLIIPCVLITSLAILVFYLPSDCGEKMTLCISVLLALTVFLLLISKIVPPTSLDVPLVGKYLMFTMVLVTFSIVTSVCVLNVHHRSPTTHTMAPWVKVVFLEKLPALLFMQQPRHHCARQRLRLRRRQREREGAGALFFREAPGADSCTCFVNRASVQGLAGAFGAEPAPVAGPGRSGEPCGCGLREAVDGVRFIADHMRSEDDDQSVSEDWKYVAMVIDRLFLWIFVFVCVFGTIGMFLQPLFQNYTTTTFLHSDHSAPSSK
Sequence of Neuronal acetylcholine receptor; alpha4/beta2 (Homo sapiens, UniProt P17787+P43681) (P43681 whole entry): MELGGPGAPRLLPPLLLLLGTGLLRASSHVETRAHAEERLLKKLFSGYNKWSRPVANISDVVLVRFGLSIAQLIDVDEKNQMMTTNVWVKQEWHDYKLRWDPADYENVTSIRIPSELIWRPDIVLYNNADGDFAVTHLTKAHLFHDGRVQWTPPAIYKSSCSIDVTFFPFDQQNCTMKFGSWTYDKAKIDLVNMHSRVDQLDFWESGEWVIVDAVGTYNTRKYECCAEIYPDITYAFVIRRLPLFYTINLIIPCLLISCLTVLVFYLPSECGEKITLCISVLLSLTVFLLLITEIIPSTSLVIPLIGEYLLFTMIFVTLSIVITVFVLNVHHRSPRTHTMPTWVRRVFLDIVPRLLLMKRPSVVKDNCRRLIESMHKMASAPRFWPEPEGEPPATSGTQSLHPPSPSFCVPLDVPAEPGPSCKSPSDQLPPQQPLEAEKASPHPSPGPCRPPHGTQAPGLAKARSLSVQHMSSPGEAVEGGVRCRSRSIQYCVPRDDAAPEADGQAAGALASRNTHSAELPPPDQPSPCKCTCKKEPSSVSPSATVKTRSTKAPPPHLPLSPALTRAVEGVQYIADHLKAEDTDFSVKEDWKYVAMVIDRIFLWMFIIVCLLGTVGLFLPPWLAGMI

| Structure (SMILES) | Ki [1] [µM] | IC50 [3] [µM] | Ki [4] [µM] | Ki [6] [µM] | IC50 [7] [µM] | EC50 [13] [µM] | IC50 [18] [µM] | also measured |
| --- | --- | --- | --- | --- | --- | --- | --- | --- |
| c1c2c(cc3c1OCO3)[C@H]1CCCN1CC2 | 100 | > 100 | 0.17 | 6.6 | 1.3 | – | – | Activity (Mus musculus [2]): Dose-dependent effect; Activity [5]: Active |
| COc1ccc2c(c1)C1CCCN1CC2 (stereo not given) | 100 | > 100 | 1.4 | 3.3 | 9.1 | – | – | Activity [8]: Active |
| COc1ccc2c(c1)CCN1CCCC21 (stereo not given) | > 100 | > 100 | 25 | 100 | 100 | > 100 | > 100 | – |
| c1c2c(cc3c1OCO3)[C@@H]1CCCN1CC2 | > 100 | > 100 | 4.5 | 100 | 30 | – | – | Activity [8]: Active |
| COc1cc2c(cc1OC)[C@H]1CCCN1CC2 | 100 | > 100 | 2.5 | 100 | 16 | > 100 | > 100 | – |
| COc1cc2c(cc1OC)[C@@H]1CCCN1CC2 | > 100 | > 100 | > 100 | > 100 | > 100 | > 100 | > 100 | – |
| c1c2c(cc3c1OCO3)C1CCCN1CC2 (stereo not given) | > 100 | – | 0.5 | 9.3 | 2.3 | – | – | Activity [8]: Active |
| COc1cc2c(cc1O)CCN1CC=C3C=C[C@H](OC)C[C@]321 [ERYSODINE] | – | – | – | – | – | – | – | Ki [21]: 0.05 µM |
| COc1ccc(CC2c3cc(OC)c(OC)cc3CCN2C)cc1OC (stereo not given) [LAUDANOSINE] | > 100 | > 100 | 100 | > 100 | > 100 | > 100 | > 100 | – |
| COc1ccc2c(c1)CCN(C)C2 | 100 | > 100 | 2.6 | 25 | 6.2 | > 100 | > 100 | – |

Now from value to molecule, other results behind:

| Ki [1] [µM] | IC50 [3] [µM] | Ki [4] [µM] | Ki [6] [µM] | IC50 [7] [µM] | Structure (SMILES) | EC50 [13] [µM] | IC50 [18] [µM] | also measured |
| --- | --- | --- | --- | --- | --- | --- | --- | --- |
| 30 | > 300 | 0.47 | 50 | 7.2 | COc1cc2c(cc1OCc1ccccc1)CC[N+](C)(C)C2 | – | – | Activity [9]: Dose-dependent effect; Activity [10]: inactive; Activity [11]: Dose-dependent effect |
| 11 | 50 | 0.045 | 2.7 | 0.22 | C[N+]12CCC[C@@H]1c1cc3c(cc1CC2)OCO3 (stereo not given in full) | 1.6 | – | Ratio IC50 [12]: 230; Ratio Ki [14]: 10; Ratio Ki [15]: 10; Activity (Mus musculus [16]): Active; Ratio Ki [17]: 10 |
| 300 | 300 | 2.1 | 300 | 3.1 | COc1cc2c(cc1OCc1ccccc1)CC[N+]1(C)CCCC21 (stereo not given) | – | – | Activity [10]: inactive; Activity [11]: Dose-dependent effect |
| > 300 | > 300 | 9.7 | > 300 | 11 | CC[N+]1(C)CCc2cc(OC)c(OC)cc2C1 (stereo not given) | – | – | Activity [8]: Active |
| > 300 | > 300 | 30 | 300 | 30 | C=CC[N+]1(C)CCc2cc(OC)c(OC)cc2C1 (stereo not given) | > 100 | > 100 | – |
| 50 | > 300 | 0.38 | 30 | 12 | C[N+]1(C)CCc2cc3c(cc2C1)OCO3 | 2.6 | – | Ratio Ki (Rattus norvegicus [19]): 130; Ratio Ki (Rattus norvegicus [20]): 80 |
| 30 | > 300 | 4.5 | 17 | 30 | COc1cc2c(cc1OCc1ccccc1)C[N+](C)(C)CC2 | – | – | Activity [10]: inactive |
| 300 | 300 | 11 | 300 | 5.7 | COc1cc2c(cc1OCc1ccccc1)C1CCC[N+]1(C)CC2 (stereo not given) | – | – | Activity [10]: inactive; Activity [11]: Dose-dependent effect |
| > 100 | > 100 | > 100 | > 100 | > 100 | COc1ccc(CC2c3cc(OC)c(OC)cc3CC[N+]2(C)C)cc1OC (stereo not given) | – | – | Activity [5]: Active |
| 30 | 30 | 0.14 | 50 | 0.52 | C[N+]12CCCC1c1cc3c(cc1CC2)OCO3 (stereo not given) | 2.6 | – | Ratio Ki (Rattus norvegicus [19]): 210; Ratio Ki (Rattus norvegicus [20]): 360; Ratio Ki [17]: 5 |
